Measured values published in ChEMBL document CHEMBL3813689, “Discovery of Potent Benzofuran-Derived Diapophytoene Desaturase (CrtN) Inhibitors with Enhanced Oral Bioavailability for the Treatment of Methicillin-Resistant Staphylococcus aureus (MRSA) Infections” (J Med Chem, 2016).
In brackets after ≈: the same amount, converted by molar mass. Activity calls are given as the source filed them. No cut-off for these calls is given here.

What was measured:
Staphylococcus aureus [1] = experiment: Inhibition of staphyloxanthin pigment formation in Staphylococcus aureus Newman after 48 hrs by spectrophotometric method; assay type: functional, organism-based
Summary of the method: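 Compounds as 20 mM DMSO stocks, serial 2-fold dilutions in DMSO; 40 µL added to 4 mL TSB culture, 37 °C for 48 h, in triplicate. Cells washed twice with PBS, pigment extracted with methanol, OD450 measured; IC50 from dose-response curve fit of OD data.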

[2] = target: T1, 4,4'-diapophytoene desaturase (4,4'-diaponeurosporene-forming) (Staphylococcus aureus (strain Newman), UniProt O07855); experiment: Inhibition of Staphylococcus aureus Newman 6His-tagged CrtN expressed in Escherichia coli BL21(DE3) using diapophytoene as substrate assessed as pigment formation after overnight incubation by spectrophotometric method; design: species or system Staphylococcus aureus subsp. aureus str. Newman
T1 sequence (O07855 whole entry): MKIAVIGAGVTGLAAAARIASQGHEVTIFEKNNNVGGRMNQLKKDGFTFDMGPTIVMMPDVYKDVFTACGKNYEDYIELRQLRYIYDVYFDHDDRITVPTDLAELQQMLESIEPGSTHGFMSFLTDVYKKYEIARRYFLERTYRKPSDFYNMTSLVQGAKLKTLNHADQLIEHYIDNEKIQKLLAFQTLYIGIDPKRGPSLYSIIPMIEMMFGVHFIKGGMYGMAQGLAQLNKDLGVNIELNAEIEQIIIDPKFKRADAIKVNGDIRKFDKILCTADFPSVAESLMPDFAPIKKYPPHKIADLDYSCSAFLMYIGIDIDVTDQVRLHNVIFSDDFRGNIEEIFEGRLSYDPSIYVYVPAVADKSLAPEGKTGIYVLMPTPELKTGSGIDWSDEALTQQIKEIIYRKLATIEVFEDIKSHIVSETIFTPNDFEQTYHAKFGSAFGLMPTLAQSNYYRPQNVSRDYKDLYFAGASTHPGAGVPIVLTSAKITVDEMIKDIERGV
Summary of the method: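 Lysate of E. coli BL21(DE3) expressing 6His-CrtN (IPTG 0.5 mM, 16 °C overnight), ~1.41 mg CrtN per reaction, with diapophytoene–phosphatidylcholine emulsion in 0.02 M HEPES pH 7.5 plus FAD. Anaerobic via glucose oxidase 20 U/mL, catalase 20000 U/mL, glucose 2 mM (final). Started with lysate, overnight at 37 °C; triplicate.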

[3] = Aqueous solubility of the compound by HPLC method; assay type: physicochemical
Summary of the method: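 Calibration with standards at 50, 100, 200, 400 and 800 µg/mL in methanol (peak area vs concentration). 10 mg solid stirred in 1 mL pure water for 24 h, more added if still clear; syringe-filtered, 10 µL injected; solubility read from calibration curve.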

[4] = test system: Trichophyton mentagrophytes; experiment: Antifungal activity against Trichophyton mentagrophytes measured after 7 days by serial dilution method; assay type: functional
Summary of the method: (§1)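 Broth serial dilution MIC per NCCLS in RPMI 1640 buffered with 0.165 M MOPS; compounds in DMSO diluted in medium. Dermatophytes incubated at 28 °C, read at 7 days. MIC taken as lowest concentration giving ≥80% growth inhibition versus control (turbidity).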

Nannizzia gypsea = experiment: Antifungal activity against Microsporum gypseum measured after 7 days by serial dilution method; assay type: functional; summary of the method: as §1
Trichophyton rubrum = experiment: Antifungal activity against Trichophyton rubrum measured after 7 days by serial dilution method; assay type: functional; summary of the method: as §1
Trichophyton verrucosum = experiment: Antifungal activity against Trichophyton verrucosum measured after 7 days by serial dilution method; assay type: functional; summary of the method: as §1
[5] = target: T2, 4,4'-diapophytoene desaturase (4,4'-diaponeurosporene-forming) (Staphylococcus aureus (strain Newman)) (UniProt O07855); conditions: Staphylococcus aureus subsp. aureus str. Newman; 100 uM
T2 sequence (whole entry): T1 sequence (O07855 whole entry)

Staphylococcus aureus [6] = experiment: Antibacterial activity against Staphylococcus aureus USA400 MW2 infected Balb/c mouse assessed as reduction of bacterial survival in kidney at 5.2 mg, ip bid administered for 4.5 days followed by bacterial infection measured after 5 days; assay type: functional
Summary of the method: (§2)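 Female BALB/c mice, 6–8 weeks. Compound in sterile water ip once and every 12 h for 108 h, total 50 or 200 mg/kg; water controls. Infected 12 h after first dose with 4 × 10^7 CFU USA400 MW2 (100 µL). Killed 5 days post infection; liver or kidney CFU counted on TSA after homogenising in PBS/0.1% Triton X-100. n = 13; two-tailed Mann-Whitney.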

Staphylococcus aureus [7] = experiment: Antibacterial activity against Staphylococcus aureus Mu50 infected Balb/c mouse assessed as reduction of bacterial survival in kidney at 5.2 mg, ip bid administered for 4.5 days followed by bacterial infection measured after 5 days; assay type: functional
Staphylococcus aureus [8] = experiment: Antibacterial activity against Staphylococcus aureus USA400 MW2 infected Balb/c mouse assessed as reduction of bacterial survival in liver at 5.2 mg, ip bid administered for 4.5 days followed by bacterial infection measured after 5 days; assay type: functional; summary of the method: as §2
Staphylococcus aureus [9] = experiment: Antibacterial activity against Staphylococcus aureus USA400 MW2 infected Balb/c mouse assessed as reduction of bacterial survival in liver at 1.3 mg, ip bid administered for 4.5 days followed by bacterial infection measured after 5 days; assay type: functional; summary of the method: as §2
Staphylococcus aureus [10] = experiment: Antibacterial activity against Staphylococcus aureus Mu50 infected Balb/c mouse assessed as reduction of bacterial survival in kidney at 1.3 mg, ip bid administered for 4.5 days followed by bacterial infection measured after 5 days; assay type: functional
Staphylococcus aureus [11] = experiment: Antibacterial activity against Staphylococcus aureus USA400 MW2 infected Balb/c mouse assessed as reduction of bacterial survival in kidney at 1.3 mg, ip bid administered for 4.5 days followed by bacterial infection measured after 5 days; assay type: functional, organism-based; summary of the method: as §2
Staphylococcus aureus [12] = experiment: Antibacterial activity against Staphylococcus aureus Mu50 infected Balb/c mouse assessed as reduction of bacterial survival in liver at 5.2 mg, ip bid for 4.5 days administered for 4.5 days followed by bacterial infection measured after 5 days; assay type: functional
Staphylococcus aureus [13] = experiment: Antibacterial activity against Staphylococcus aureus Mu50 infected Balb/c mouse assessed as reduction of bacterial survival in liver at 1.3 mg, ip bid administered for 4.5 days followed by bacterial infection measured after 5 days; assay type: functional

SMILES | IC50 (Staphylococcus aureus [1]) | further results
CN(C/C=C/c1ccc(Br)cc1)Cc1cccc2ccoc12.Cl | 6.44 nM | IC50 [2]: 355 nM; solubility [3]: 3900 µg/mL
CC(C)N(C/C=C/c1ccccc1)Cc1cccc2ccoc12 | > 1000 nM | –
CN(C/C=C/c1cccc(F)c1)Cc1cccc2ccoc12 | 513 nM | –
CN(C/C=C/c1cccc2ccccc12)Cc1cccc2ccoc12 | 888 nM | –
C(=C\c1ccccc1)/CNCc1cccc2ccoc12 | > 1000 nM | –
CN(CC#Cc1ccccc1)Cc1cccc2ccoc12 | 164 nM | –
COc1ccc(/C=C/CN(C)Cc2cccc3ccoc23)cc1.Cl | 11.1 nM | IC50 [2]: 684 nM; solubility [3]: 19700 µg/mL
CC(=O)N1CCN(c2ccc(OCC3COC(Cn4ccnc4)(c4ccc(Cl)cc4Cl)O3)cc2)CC1 (stereo not given) [KETOCONAZOLE] | – | MIC=<80 [4]: 0.0625 µg/mL (≈ 0.118 µM); MIC80 (lowest concentration giving ≥80% growth inhibition) (Nannizzia gypsea): 2 µg/mL (≈ 3.76 µM); MIC80 (Trichophyton rubrum): 0.5 µg/mL (≈ 0.941 µM); MIC80 (lowest concentration giving ≥80% growth inhibition) (Trichophyton verrucosum): 0.0625 µg/mL (≈ 0.118 µM)
CN(CC/C=C/c1ccccc1)Cc1cccc2ccoc12 | > 1000 nM | –
CN(C/C=C/c1ccccc1)Cc1cccc2ccccc12 | – | inhibition [5]: Active
CN(C/C=C/C1CCCCC1)Cc1cccc2ccoc12 | > 1000 nM | –
CN(C/C=C/C1CCCC1)Cc1cccc2ccoc12 | > 1000 nM | –
COC(=O)c1ccc(/C=C/CN(C)Cc2cccc3ccoc23)cc1 | 16.9 nM | –
CCN(C/C=C/c1ccccc1)Cc1cccc2ccoc12 | > 1000 nM | –
CN(C/C=C/c1cccc([N+](=O)[O-])c1)Cc1cccc2ccoc12 | > 1000 nM | –
O=P([O-])([O-])C(CCCc1cccc(Cc2ccccc2)c1)S(=O)(=O)[O-].[K+].[K+].[K+] (stereo not given) | – | Activity (Staphylococcus aureus [6]): 1.14 deltalog10CFU; Activity (Staphylococcus aureus [7]): 0.3 deltalog10CFU; Activity (Staphylococcus aureus [8]): 1.58 deltalog10CFU; Activity (Staphylococcus aureus [9]): 0.25 deltalog10CFU; Activity (Staphylococcus aureus [10]): 0.25 deltalog10CFU; Activity (Staphylococcus aureus [11]): Active; Activity (Staphylococcus aureus [12]): 2.84 deltalog10CFU; Activity (Staphylococcus aureus [13]): 1.87 deltalog10CFU
CN(C/C=C/c1ccc([N+](=O)[O-])cc1)Cc1cccc2ccoc12 | 71.7 nM | –
C[C@@H](c1ncncc1F)[C@](O)(Cn1cncn1)c1ccc(F)cc1F [VORICONAZOLE] | – | MIC=<80 [4]: 0.03125 µg/mL (≈ 0.0895 µM); MIC80 (lowest concentration giving ≥80% growth inhibition) (Nannizzia gypsea): 0.25 µg/mL (≈ 0.716 µM); MIC80 (Trichophyton rubrum): 0.03125 µg/mL (≈ 0.0895 µM); MIC80 (lowest concentration giving ≥80% growth inhibition) (Trichophyton verrucosum): 0.03125 µg/mL (≈ 0.0895 µM)

SMILES | IC50 (Staphylococcus aureus [1]) | further results
CN(C/C=C/c1ccco1)Cc1cccc2ccoc12 | > 1000 nM | –
OC(Cn1cncn1)(Cn1cncn1)c1ccc(F)cc1F [FLUCONAZOLE] | – | MIC=<80 [4]: 2 µg/mL (≈ 6.53 µM); MIC=<80 (Nannizzia gypsea): 8 µg/mL (≈ 26.1 µM); MIC=<80 (Trichophyton rubrum): 1 µg/mL (≈ 3.27 µM); MIC=<80 (Trichophyton verrucosum): 2 µg/mL (≈ 6.53 µM)
C/C(=C\c1ccccc1)CN(C)Cc1cccc2ccoc12 | > 1000 nM | –
Cc1cccc(/C=C/CN(C)Cc2cccc3ccoc23)c1 | > 1000 nM | –
C/C=C/CN(C)Cc1cccc2ccoc12 | > 1000 nM | –
CN(C/C=C/c1ccccc1[N+](=O)[O-])Cc1cccc2ccoc12 | > 1000 nM | –
CN(C/C=C/c1ccc(F)cc1)Cc1cccc2ccoc12 | 31.2 nM | –
CN(C/C=C/C=C/c1ccccc1)Cc1cccc2ccoc12 | 4.2 nM | –
CN(CCCc1ccccc1)Cc1cccc2ccoc12 | > 1000 nM | –
CN(C/C=C/c1ccc2ccccc2c1)Cc1cccc2ccoc12 | 17.1 nM | –
CN(Cc1cccc2ccoc12)C[C@@H]1C[C@H]1c1ccccc1 | > 1000 nM | –
CN(C/C=C/c1ccccc1)Cc1cccc2occc12 | 759 nM | –
CN(C/C=C/c1ccccc1F)Cc1cccc2ccoc12 | 288 nM | –
CN(C/C=C/c1ccccc1)Cc1cccc2ccoc12 | 247 nM | –
CN(C/C=C/c1ccc(C(C)(C)C)cc1)Cc1cccc2ccoc12 | 46.7 nM | –
Cc1ccc(/C=C/CN(C)Cc2cccc3ccoc23)cc1 | 35.2 nM | –
CN(C/C=C/c1ccc(Cl)cc1Cl)Cc1cccc2ccoc12.Cl | 8.21 nM | IC50 [2]: 740 nM; solubility [3]: 7200 µg/mL
CN(C/C=C/c1ccc(Cl)cc1)Cc1cccc2ccoc12.Cl | 6.2 nM | IC50 [2]: 219 nM; solubility [3]: 7400 µg/mL
